From PubChem
Hits are enriched below; roughly 1.3% of the tested compounds scored in any of these assays.
FN deposit inh: fibronectin deposition inhibition; AH1F fibroblasts, Alexa488-fibronectin deposition fluorescence, overnight; hit rate 0.086% among 350,000; inhibition, % at 12.6 µM;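 active means mean inhibition across replicates of 30% or more, regardless of how many single replicates reach that level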;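 further: positive control wells lacked labelled fibronectin entirely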
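Material: AH1F fibroblast monolayer depositing Alexa488-labelled fibronectin into matrix / Amount: 10000 AH1F cells per well / Signal: fluorescence 485/525 nm / Medium: DMEM, 2% serum / Compound: single dose, pinned / Incubation: 1 h cell adhesion before compound, then overnight fibronectin incubation / Reagent: Alexa488-FN, 24 nM final / Read-out: inhibition of fibronectin deposition signal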
RAD54 inh: blocks human RAD54 Holliday junction branch migration | Q92698 | FAM/BHQ fluorescence | inhibition, % at 10.4 µM | hit rate 0.14% among 360,000;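 active means mean normalized replicate activity at least 40 and at least half of replicates scoring 40 or more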;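 further: 0% = median of neutral control wells and 100% = median of positive control wells; inhibitors cause a drop in the FAM fluorescence signal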
PAX8 reporter: inhibitors of PAX8 transcriptional activity in RMG-I cells. AID 652154. inhibition, % at 12.6 µM. RMG-I TPO-luciferase reporter, SteadyGlo, 24 h. hit rate 1.2% among 360,000;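 active means mean replicate inhibition at least 60% with every replicate also reaching 60%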;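 further: luciferase light reporting Pax8 driven TPO promoter activity; plate controls were median of neutral control wells for no effect and mitoxantrone controls for full effect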
RAD52 anneal inh: RAD52 (human) annealing inhibition; recombinant RAD52 DNA annealing, FRET fluorescence; inhibition, % at 18.7 µM; hit rate 0.46% among 360,000; AID 651710;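 active means every replicate showing at least 50% inhibition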
Target sequence (P43351 whole entry, looked up): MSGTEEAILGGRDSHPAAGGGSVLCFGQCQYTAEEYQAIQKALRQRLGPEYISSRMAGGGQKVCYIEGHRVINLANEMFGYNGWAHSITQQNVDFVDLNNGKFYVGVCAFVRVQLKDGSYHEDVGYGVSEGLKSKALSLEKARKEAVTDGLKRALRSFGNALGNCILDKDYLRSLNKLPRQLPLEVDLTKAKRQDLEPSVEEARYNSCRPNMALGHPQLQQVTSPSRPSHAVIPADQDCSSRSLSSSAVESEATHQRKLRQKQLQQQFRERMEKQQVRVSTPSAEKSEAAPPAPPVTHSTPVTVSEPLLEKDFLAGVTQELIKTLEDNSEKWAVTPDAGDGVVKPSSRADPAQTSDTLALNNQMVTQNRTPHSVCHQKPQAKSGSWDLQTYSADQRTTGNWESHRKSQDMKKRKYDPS
* marks the source's active call; other numbers are inactive results; . = no result shown; ! = not active in a repeat.

SMILES | FN deposit inh | RAD54 inh | PAX8 reporter | RAD52 anneal inh
COc1ccccc1C(c1c(N)n(C)c(=O)n(C)c1=O)C(C)[N+](=O)[O-] (centres undefined) | 3 | -23 | 1 | -3
COc1cc(-c2cnc3c(NC=O)cc(-c4cccc(NC(C)=O)c4)cn23)cc(OC)c1OC | -7 | 1 | 105* | -15
NC(N)=Nc1nc(-c2ccccc2)c2cc(F)ccc2n1 | -10 | 56* | 32 | 42
CCCCC(=O)Nc1cc(N(C)C)nc2ccccc12 | . | 4 | . | .
S=c1[nH]nc(-c2ccccn2)n1/N=C/c1cccc2ccccc12 | 2 | . | 122* | -12
C[C@H](NC(=O)c1ccco1)C(=O)Nc1cccc([N+](=O)[O-])c1 | 3 | . | 100* | -11
Cc1ccc(S(=O)(=O)N(C)C[C@H]2OCCCC[C@H](C)Oc3ccc(NS(=O)(=O)c4ccccc4)cc3C(=O)N([C@H](C)CO)C[C@@H]2C)cc1 | -1 | -23 | 62* | -22
CN(Cc1cccc(C(F)(F)F)c1)C(=O)C1CCC(=O)N(CC2CCCCC2)C1 (centres undefined) | 5 | -22 | -6 | -7
Cc1ccc2[nH]c3nc(N/N=C/c4cccc(O)c4)nnc3c2c1 | -1 | -11 | 2 | -15
Cc1cccc(N2CCN(S(=O)(=O)c3cn(C)cn3)CC2)c1C | 43* | 2 | 15 | -1
CCCCC(c1nnnn1CCOC)N1CCN(CC)CC1 (centres undefined) | -1 | -8 | 2 | .
Cc1ccc2c(c1)COc1c3ccc(C(=O)O)cc3nn1-2 | -10 | 5 | 65* | -25
Cc1cnc(NC(=O)CSc2nnc(C)n2N)s1 | 6 | . | 130* | -2
COc1ccccc1S(=O)(=O)N1[C@@H]2CNC[C@H]1C2c1ccc(/C=C/c2ccccc2)cc1 (some centres undefined) | -1 | . | . | 33
COc1cc(CSc2ncn[nH]2)c(OC)cc1CSc1ncn[nH]1 | . | 1 | . | .
CCN(CC)S(=O)(=O)c1cc([N+](=O)[O-])ccc1NNC(=O)Nc1ccc(Cl)c(Cl)c1 | 3 | -3 | 89* | .
O=C(O)C1CN(C(=O)c2ccccc2)c2cc(Cl)ccc2O1 (centres undefined) | -9 | -43 | 22 | -3
O=C1CCC(C(=O)N2CCSCC2)CN1Cc1ccc(Cl)cc1 (centres undefined) | -7 | -4 | -11 | -10
Cc1ccnc(NC(=O)CCC(=O)c2cc(C)sc2C)c1 | 1 | -4 | -3 | -227
COc1ccc2c(COC(=O)CNC(=O)C34CC5CC(CC(C5)C3)C4)cc(=O)oc2c1 | -3 | -10 | 122* | -34
CNC[C@H]1Oc2cc(C#Cc3ccc(OC)cc3)ccc2S(=O)(=O)N([C@@H](C)CO)C[C@@H]1C | 9 | 2 | . | 52*
C[C@@H]1CN([C@@H](C)CO)C(=O)c2cc(NC(=O)Nc3ccc(F)cc3)ccc2O[C@@H](C)CCCCO[C@@H]1CN(C)Cc1ccc(C(F)(F)F)cc1 | -1 | -4 | 80* | -28
O=C(Cc1ccccc1)N1CC[C@@H]2[C@H]1c1cc(-c3cccc(F)c3)ccc1N[C@@H]2CO | 14 | -12 | 68* | -110
CCS(=O)(=O)c1ncc(Cl)c(C(=O)Nc2ccc(C)cc2)n1 | 5 | 6 | 100* | -6
C[C@@H]1CN([C@@H](C)CO)C(=O)c2cc(NS(=O)(=O)c3ccc(Cl)cc3)ccc2O[C@@H](C)CCCCO[C@@H]1CN(C)Cc1ccc2c(c1)OCO2 | -6 | -6 | 71* | 46
SMILES | FN deposit inh | RAD54 inh | PAX8 reporter | RAD52 anneal inh
C[C@@H]1CN([C@@H](C)CO)S(=O)(=O)c2ccc(C#CC3CCCC3)cc2O[C@H]1CN(C)C(=O)Cc1ccccc1 | . | 0 | 57 | 9
Fc1ccc(-c2ccc(C3[C@@H]4CN(Cc5nccs5)C[C@H]3N4)cc2)cc1 (some centres undefined) | -6 | . | 63*! | 34
Cc1ccc(C23CC4CC(CC(CN)(C4)C2)C3)cc1 | 1 | . | 20 | 4
COc1ccc(C)c2sc(NC(=O)CCS(=O)(=O)c3ccccc3)nc12 | -11 | -6 | 78* | -23
CC1Oc2ccccc2OC1(O)c1ccccn1 (centres undefined) | 5 | . | 36 | -5
CNC[C@H]1Oc2ccc(NC(=O)CCC(F)(F)F)cc2C(=O)N([C@H](C)CO)C[C@H]1C | 5 | -11 | 19 | -6
Cc1cc(C)nc(/N=C(\N)Nc2cccc(OCc3ccccc3)c2)n1 | -3 | -1 | 36 | 49
CCN(CC)c1ccc(NC(=O)COc2ccccc2C#N)cc1S(=O)(=O)Nc1ccc(OC)cc1 | -1 | -4 | 23 | .
Nc1ccc(Cn2ccc3c4c(N)nc(N)nc4ccc32)cc1 | -2 | . | 70* | 35
CS(=O)(=O)N(CC(=O)N1CCCC1)c1ccccc1Br | 1 | -1 | -15 | -10
CC(C)(C)S(=O)N1Cc2cc(C(=O)NCC(F)(F)F)nc(-c3cccc(-c4cccc(F)c4)c3)c2[C@@H]1CCO (some centres undefined) | -5 | 4 | 70* | -19
CCOC(=O)[C@@H]1[C@@H]2C=C[C@]3(O2)[C@H](C(=O)NCc2ccccc2)N(CCCCCCO)C(=O)[C@@H]13 | . | . | 109* | -161
CC1=CC(=O)[C@@H](OC(=O)Nc2ccc(C)cc2)[C@@H](c2ccccc2Br)N1C | 14 | 9 | -8 | -1
CC[n+]1ccc(/C=C/c2c[nH]c3ccccc23)cc1 | -37 | -205 | 75* | -444
C[C@@H]1CN([C@H](C)CO)C(=O)c2cc(NC(=O)Nc3ccc(F)cc3)ccc2O[C@@H](C)CCCCO[C@@H]1CN(C)Cc1ccc2c(c1)OCO2 | . | -4 | 92* | -6
CCCc1nc2ccc(NC(C)=O)cc2c(=O)n1Cc1ccc(Cl)cc1 | 13 | . | 67* | -3
NC(=O)C1=C[C@H](c2coc3ccccc3c2=O)C[C@H](OCCCCO)O1 | 33* | 5 | 17 | -12
Cn1nnnc1Sc1ncnc2scc(-c3cccc(C(F)(F)F)c3)c12 | 13 | -6 | 101* | -28
Cc1ccc(C)c(N(C(=O)Cn2nnc3ccccc32)C(C(=O)NC(C)(C)C)c2ccsc2)c1 (centres undefined) | 4 | -5 | . | .
CC(=Nc1ccccc1)C1=C(O)C(Cc2ccc(O)cc2)NC1=O (centres undefined) | 1 | . | 67* | -7
Cc1noc(C)c1COC(=O)[C@@H](NC(=O)c1ccccc1)C(C)C | -21 | . | 69* | 0
CC(C)Oc1ccc(C(=O)Nc2nnc(SCC(=O)N3CCOCC3)s2)cc1 | . | 11 | 70* | .
CCOC(=O)CNC(=S)n1ncnc1N | -2 | . | 7 | -8
Cc1ccccc1S(=O)(=O)N1CCCCN2[C@@H](CO)[C@H](c3ccc(-c4cccc(F)c4)cc3)[C@@H]2C1 | . | 12 | 43 | -26
C[C@@H]1CCCCO[C@H](CN(C)S(=O)(=O)c2ccccc2)[C@H](C)CN([C@@H](C)CO)C(=O)c2cc(NC(=O)Nc3ccc(C(F)(F)F)cc3)ccc2O1 | 0 | 1 | 64* | -3
CCCc1cc(C(N)=O)c(NC(C)=O)s1 | 8 | -10 | . | .
CC(C)[C@H](NC(=O)c1ccccc1)C(=O)OCc1nnc(-c2ccccc2)o1 | 0 | . | 4 | 0
C[C@@H]1CN([C@H](C)CO)C(=O)c2cc(NC(=O)C3CCCCC3)ccc2O[C@@H](C)CCCCO[C@H]1CN(C)C(=O)Nc1cccc2ccccc12 | . | -1 | 40 | 18
